The results in this text go back to ChEMBL document CHEMBL1127414 (J Med Chem, 1994).

Assay [1] has as its target T1, Squalene synthase (Rattus norvegicus, UniProt Q02769).
T1 sequence (Q02769 whole entry): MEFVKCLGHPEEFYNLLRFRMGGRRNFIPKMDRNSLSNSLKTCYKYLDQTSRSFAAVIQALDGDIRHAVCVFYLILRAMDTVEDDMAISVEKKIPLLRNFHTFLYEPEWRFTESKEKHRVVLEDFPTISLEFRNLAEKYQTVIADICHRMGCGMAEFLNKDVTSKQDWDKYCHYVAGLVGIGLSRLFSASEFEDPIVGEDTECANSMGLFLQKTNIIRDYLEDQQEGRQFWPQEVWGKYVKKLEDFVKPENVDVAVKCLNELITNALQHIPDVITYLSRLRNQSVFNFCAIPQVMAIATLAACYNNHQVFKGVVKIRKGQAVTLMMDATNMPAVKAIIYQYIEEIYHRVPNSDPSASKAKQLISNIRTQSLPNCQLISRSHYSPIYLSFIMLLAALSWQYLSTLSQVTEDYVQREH
As to the kind of experiment: Tested for inhibition against squalene synthase enzyme in rat liver.

Assay [2] has as its system Mus musculus. As to the kind of experiment: Tested for its ability to inhibit the incorporation of [5-3H]-mevalonolactone into cholesterol by in vivo mouse assay by peroral administration at a dose of 12 mg/kg. To be noted: route oral. It counts as functional. In a few lines:
(§1)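 Female Swiss Webster mice (~25 g), six per group, dosed po by gavage with inhibitor suspended in 5% emulphor. 30 min later, 0.5 μCi/mouse [5-3H]mevalonolactone in saline given sc. Livers removed 30 min after that and saponified in KOH/EtOH overnight at 55 °C, then petroleum-ether extracted. Nonsaponifiable dpm counted. Compounds first tested at a single dose (typically 12 or 24 mg/kg).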

For assay [3], the target named is T2, Squalene synthase (Rattus norvegicus) (UniProt Q02769).
T2 sequence (whole entry): T1 sequence (Q02769 whole entry)
Description: Concentration required to inhibit rat liver squalene synthase enzyme relative to control (L-694,599). In a few lines: (§2)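 Enzyme from rat liver. […] Inhibitors added in DMSO (0.3% final) as 3-fold serial dilutions, usually up to 30 ng/mL (about 40 nM). IC50 read from % inhibition vs log concentration.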

In assay [4] the target is T3, Squalene synthase (Mus musculus) (UniProt P53798).
T3 sequence (whole entry): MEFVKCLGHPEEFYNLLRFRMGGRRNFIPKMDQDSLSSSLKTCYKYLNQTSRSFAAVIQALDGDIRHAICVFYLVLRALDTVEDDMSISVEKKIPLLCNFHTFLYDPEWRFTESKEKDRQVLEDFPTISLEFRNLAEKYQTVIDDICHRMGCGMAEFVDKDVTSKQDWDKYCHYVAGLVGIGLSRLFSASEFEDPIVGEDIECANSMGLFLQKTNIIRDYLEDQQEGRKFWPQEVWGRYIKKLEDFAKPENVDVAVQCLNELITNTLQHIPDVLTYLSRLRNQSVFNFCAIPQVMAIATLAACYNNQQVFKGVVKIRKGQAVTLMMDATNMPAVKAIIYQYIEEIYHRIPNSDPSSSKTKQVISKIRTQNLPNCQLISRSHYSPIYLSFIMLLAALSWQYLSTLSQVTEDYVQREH
Description: Tested for the effective dose required for the incorporation of [5-3H]-mevalonolactone into cholesterol by in vivo mouse assay by peroral administration. The assay is classed as functional, organism-based. The gist of the method: as §1

Assay [5] has as its system HepG2. Description: Concentration required to inhibit cholesterol synthesis in Hep G2 cells. To be noted: Homo sapiens. It counts as functional, cell-based. In a few lines: (§3)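 Hep G2 cells held 2 days in lipoprotein-depleted FBS to stimulate sterol synthesis, then given inhibitor in serum-free medium for 2 h. 15 μCi [5-3H]mevalonate (0.2 mCi/mmol) added for 1 h. Cells washed and saponified, and radioactivity counted by scintillation.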

For assay [6], the system named is Mus musculus. Description: Tested for its ability to inhibit the incorporation of [5-3H]-mevalonolactone into cholesterol by in vivo mouse assay by peroral administration at a dose of 40 mg/kg. It counts as functional. Conditions: route oral; call rule not given here. The gist of the method: as §1
Assay [7] concerns HepG2. As to the kind of experiment: Concentration required to inhibit cholesterol synthesis in Hep G2 cells relative to control (IC50 of L-694,599). The assay is classed as functional, Homo sapiens. The gist of the method:
as §3

Assay [8] has as its target T2, Squalene synthase (Rattus norvegicus). As to the kind of experiment: concentration required to inhibit rat liver squalene synthase enzyme relative to control (L-694,599). The gist of the method: as §2
The subject of the next assay is Candida parapsilosis. Description: Concentration required to inhibit growth of MY 1010 strain of Candida parapsilosis. It counts as functional. Conditions: Lodderomyces parapsilosis. In a few lines:
(§4)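 Broth microdilution against a panel of clinically relevant fungal strains. Read-out was the minimum fungicidal concentration in μg/mL.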

A further assay has as its system Trichophyton benhamiae. Description: Concentration required to inhibit growth of MF 4864 strain of Trichophyton mentagrophytes. It counts as functional, Arthroderma benhamiae. In a few lines:
as §4

The test system of another assay is Candida tropicalis. Description: Concentration required to inhibit growth of MY 1012 strain of Candida tropicalis. It counts as functional. In a few lines:
as §4

The test system of assay [9] is Cryptococcus neoformans. Description: Concentration required to inhibit growth of MY 2061 strain of Cryptococcus neoformans. The assay is classed as functional. The gist of the method:
as §4

The next assay deals with Aspergillus fumigatus. As to the kind of experiment: Concentration required to inhibit growth of MF 4839 strain of Aspergillus fumigatus. It counts as functional. In a few lines:
as §4

For assay [10], the system named is Mus musculus. Description: Ability to inhibit the incorporation of [5-3H]-mevalonolactone into cholesterol by in vivo mouse assay by peroral administration at a dose of 24 mg/kg. The assay is classed as functional. Conditions: route oral. In a few lines: as §1
In assay [11] the test system is Candida albicans. Description: Concentration required to inhibit growth of MY 1055 strain of Candida albicans. It counts as functional. The gist of the method: as §4
Assay [12] relates to Cryptococcus neoformans. As to the kind of experiment: Concentration required to inhibit growth of MY 1051 strain of Cryptococcus neoformans. The assay is classed as functional. The gist of the method:
as §4

In assay [13] the test system is Candida albicans. As to the kind of experiment: Concentration required to inhibit growth of MY 1750 strain of Candida albicans. It counts as functional. In a few lines:
as §4

In assay [14] the test system is squalene synthase (Saccharomyces cerevisiae). As to the kind of experiment: compound required to inhibit 50% activity of yeast squalene synthase enzyme relative to control (L-694,599).
Assay [15] deals with T1, Squalene synthase. Description: Concentration required for inhibition of rat liver squalene synthase enzyme at 161 nM; NA = not active.
Assay [16] has as its target T1, Squalene synthase. Description: Concentration required for inhibition of rat liver squalene synthase enzyme at 161 nM; Not active.

The structures appear in SMILES notation. In brackets after ≈: the same amount, converted by molar mass.

In the case of `C=C(CCC12OC(C(=O)O)C(O)(C(=O)O)C(C(=O)O)(O1)[C@H](OC)[C@H]2O)[C@@H](OC(C)=O)[C@H](C)Cc1ccccc1` (stereo partly drawn), on Squalene synthase [1], half-maximal inhibition (IC50) required 22 nM. Moreover, the inhibition in vivo at 12 mg/kg with Mus musculus [2] was determined as 73%. The same compound gave a Relative activity in [3] of 0.004. The ED50 in assay [4] is under 12 mg/kg.

Consider `C=C(CCC12OC(C(=O)O)C(O)(C(=O)O)C(C(=O)O)(O1)[C@H](OCCCCCCCCCCCCCC)[C@H]2O)[C@@H](OC(C)=O)[C@H](C)Cc1ccccc1` (stereo partly drawn), for which the values for the IC50 with HepG2 [5] and at Squalene synthase [1] were 1500 nM and 0.09 nM, respectively. Besides, the inhibition in vivo at 40 mg/kg with Mus musculus [6] was 0%. In addition, the Relative activity with HepG2 [7] was 6; in assay [8] it was 1.26.

`C=C(CCC12OC(C(=O)O)C(O)(C(=O)O)C(C(=O)O)(O1)[C@H](OC(=O)OCCCCCCCCCC)[C@H]2O)[C@@H](OC(C)=O)[C@H](C)Cc1ccccc1` (stereo partly drawn): the MFC against Candida parapsilosis is 2 µg/mL (≈ 2.77 µM); with Trichophyton benhamiae, under 0.06 µg/mL; against Candida tropicalis it was 2 µg/mL (≈ 2.77 µM); against Cryptococcus neoformans [9], 0.25 µg/mL (≈ 0.346 µM); with Aspergillus fumigatus it was 2 µg/mL (≈ 2.77 µM); with Candida albicans [11], 8 µg/mL (≈ 11.1 µM). Moreover, the results for the MFC in the assay on Cryptococcus neoformans [12] and with Candida albicans [13] were 8 µg/mL (≈ 11.1 µM) and 16 µg/mL (≈ 22.1 µM), respectively. In the assay with HepG2 [5], this compound gave an IC50 of 2400 nM. In the assay with Mus musculus [10], the inhibition in vivo at 24 mg/kg was 28%.

`C=C(CCC12OC(C(=O)O)C(O)(C(=O)O)C(C(=O)O)(O1)[C@H](OC(=O)CC(C)(C)C)[C@H]2O)[C@@H](OC(C)=O)[C@H](C)Cc1ccccc1` (stereo partly drawn) registered an IC50 on Squalene synthase [1] of 2 nM. The inhibition in vivo at 12 mg/kg in the assay with Mus musculus [2] stood at 25%. Besides, the ED50 in assay [4] is over 12 mg/kg. This compound showed a Relative activity in assay [8] of 0.15.

On to `C=C(CCC12OC(C(=O)O)C(O)(C(=O)O)C(C(=O)O)(O1)[C@H](OC(=O)OCCCCCCCCCCCOc1ccccc1)[C@H]2O)[C@@H](OC(C)=O)[C@H](C)Cc1ccccc1` (stereo partly drawn), for which the MFC is 4 µg/mL (≈ 4.83 µM) against Candida parapsilosis; 0.5 µg/mL (≈ 0.603 µM) in the assay on Candida tropicalis; 16 µg/mL (≈ 19.3 µM) against Cryptococcus neoformans [9]; 0.15 µg/mL (≈ 0.181 µM) against Aspergillus fumigatus; over 128 µg/mL with Candida albicans [11]; 8 µg/mL (≈ 9.65 µM) against Cryptococcus neoformans [12]. The MFC in the assay on Candida albicans [13] was 0.5 µg/mL (≈ 0.603 µM). Further, the IC50 with HepG2 [5] worked out at 2400 nM; at Squalene synthase [1], 0.04 nM. Moreover, in the assay on Mus musculus [6], the inhibition in vivo at 40 mg/kg came to 12%. The results for the Relative activity (in assay [14]; in the assay with HepG2 [7]; in [8]) were 6.07, 3.46 and 3, respectively.

In the case of `C=C(CCC12OC(C(=O)O)C(OCCCCCCCCCCCCCC)(C(=O)O)C(C(=O)O)(O1)[C@H](OCCCCCCCCCCCCCC)[C@H]2O)[C@@H](OC(C)=O)[C@H](C)Cc1ccccc1` (stereo partly drawn), the IC50 result at Squalene synthase [15] is given as “Not Active”.

Regarding `C=C(CCC12OC(C(=O)O)C(O)(C(=O)O)C(C(=O)O)(O1)[C@H](OC(=O)C(C)(C)C)[C@H]2O)[C@@H](OC(C)=O)[C@H](C)Cc1ccccc1` (stereo partly drawn), the inhibition in vivo at 12 mg/kg with Mus musculus [2] was -2%. In addition, the IC50 result against Squalene synthase [16] is reported as “Not Active”. Besides, the ED50 in assay [4] was over 12 mg/kg.

Regarding `C=C(CCC12OC(C(=O)O)C(O)(C(=O)O)C(C(=O)O)(O1)[C@H](OCCCCCCCCCCCC)[C@H]2O)[C@@H](OC(C)=O)[C@H](C)Cc1ccccc1` (stereo partly drawn), the MFC in the assay with Candida parapsilosis came out at 8 µg/mL (≈ 11.3 µM); with Trichophyton benhamiae, 1 µg/mL (≈ 1.41 µM); against Candida tropicalis, 64 µg/mL (≈ 90.5 µM); against Cryptococcus neoformans [9] it was 0.12 µg/mL (≈ 0.17 µM); against Aspergillus fumigatus, 0.5 µg/mL (≈ 0.707 µM); against Candida albicans [11], 4 µg/mL (≈ 5.66 µM). Further, the MFC in the assay on Cryptococcus neoformans [12] was 0.5 µg/mL (≈ 0.707 µM); against Candida albicans [13], 32 µg/mL (≈ 45.3 µM). The IC50 in the assay on HepG2 [5] worked out at 1600 nM; on Squalene synthase [1] it was 0.12 nM. Moreover, the inhibition in vivo at 40 mg/kg with Mus musculus [6] came to 26%. The values for the Relative activity (in [14]; with HepG2 [7]; in [8]) were 9.26, 5.62 and 2.5, respectively.

Turning to `C=C(CCC12OC(C(=O)O)C(O)(C(=O)O)C(C(=O)O)(O1)[C@H](OC(=O)CCCN)[C@H]2O)[C@@H](OC(C)=O)[C@H](C)Cc1ccccc1` (stereo partly drawn), in the assay on Mus musculus [2], the inhibition in vivo at 12 mg/kg was 0%. Also, the IC50 entry against Squalene synthase [16] is given as “Not Active”. The ED50 in [4] is over 12 mg/kg.

For `C=C(CCC12OC(C(=O)O)C(OCCCCCCCCCCCOc3ccccc3)(C(=O)O)C(C(=O)O)(O1)[C@H](OCCCCCCCCCCCOc1ccccc1)[C@H]2O)[C@@H](OC(C)=O)[C@H](C)Cc1ccccc1` (stereo partly drawn), at Squalene synthase [15], the IC50 result is recorded as “Not Active”.
